Sampled rows, rich in hits. Any-hit rate of the full collection: about 2.9%.
TCR-CD3 inh: blocks the human TCR-CD3 interaction; TAMRA-labeled TCR probe fluorescence, biochemical; 0.37% of 360,000 active; inhibition, % at 9.4 µM; AID 651800; in the data active = inhibition above about 19%;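 also: recombinant mutant TCR 2C K166C tagged with TAMRA read by polarization; 0% = receptor in buffer alone and 100% = receptor with positive control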
HTRA1 inh: inhibitors of human serine peptidase HTRA1 | Q92743 | recombinant HTRA1, FP-rhodamine activity-based probe, fluorescence polarization | inhibition, % at 5.96 µM | 0.5% of 340,000 active | AID 504803; in the data active = inhibition above about 36%;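 also: 0% = enzyme with DMSO and 100% = wells lacking enzyme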
Target sequence (Q92743 whole entry, looked up): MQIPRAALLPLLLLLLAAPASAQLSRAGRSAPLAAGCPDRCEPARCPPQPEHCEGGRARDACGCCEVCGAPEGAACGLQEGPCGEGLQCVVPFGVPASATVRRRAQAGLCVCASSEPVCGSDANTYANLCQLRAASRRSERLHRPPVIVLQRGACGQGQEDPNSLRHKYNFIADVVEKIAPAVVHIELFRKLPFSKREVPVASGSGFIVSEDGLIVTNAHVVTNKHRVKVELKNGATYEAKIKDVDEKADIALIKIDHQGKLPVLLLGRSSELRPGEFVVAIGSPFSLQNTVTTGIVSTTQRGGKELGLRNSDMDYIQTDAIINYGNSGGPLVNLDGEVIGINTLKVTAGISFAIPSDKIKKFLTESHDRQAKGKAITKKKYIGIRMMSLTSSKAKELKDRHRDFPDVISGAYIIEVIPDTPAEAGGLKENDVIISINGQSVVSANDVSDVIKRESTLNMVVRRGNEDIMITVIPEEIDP
ATG4B inh: blocks human ATG4B protease cleavage of LC3 substrate | Q9Y4P1 | ATG4B cleavage of LC3-PLA2, NBD-HPC fluorescence, 1 h | inhibition, % at 8.33 µM | 0.51% of 340,000 active | AID 504462; in the data active = inhibition above about 40%
SIAE primary: human SIAE inhibition, primary screen | 0.69% of 370,000 active | inhibition, % at 9.66 µM | SIAE FP-Rh probe binding, fluorescence polarization;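 active = inhibition above a cutoff: mean of compounds within the control limits plus 3 SD of those, cut at about 17% in these data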;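 also: 0% = plate median of compound wells and 100% = probe without SIAE protein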
PRMT1 FP inh: inhibitors of human PRMT1; 1.3% of 370,000 active; Q99873; inhibition, % at 2.79 µM; recombinant PRMT1, activity-based probe fluorescence polarization;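 active = inhibition above about 21% made by adding two undisclosed values, limit read from the data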
mABHD4 FP: inhibitors of mouse ABHD4; Q8VD66; purified mABHD4, FP-Rh probe fluorescence polarization; inhibition, % at 8.92 µM; 0.54% of 370,000 active;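 active = inhibition exceeding the mean over every tested compound plus 3 SD, cut at about 30% in these data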;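 also: 0% = plate median of compound wells and 100% = S159A mutant with DMSO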
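assay system = mABHD4 protein | compound dosing = single nominal dose of 8.92 µM, 0.89% DMSO final | read-out basis = percent inhibition of probe binding, normalized to plate controls | schedule = Enzyme–compound pre-incubation 45 min, then probe 60 min, both 25 °C | detection = fluorescence polarization, excitation 525 nm, emission 598 nm, BODIPY TMR filters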
ATG4B conf: ATG4B (human) inhibition, single-dose confirmed. ATG4B protease fluorescent substrate cleavage assay. AID 504757. inhibition, % at 8.33 µM. 92% of 320 active. shares compounds with ATG4B inh; in the data active = inhibition above about 39%
PLA2 ctr: inhibits human PLA2, flagging false ATG4B inhibitors; shares compounds with ATG4B inh; purified PLA2, NBD-C6-HPC fluorescence, 45 min; inhibition, % at 8.33 µM; 66% of 1,600 active; AID 588402; in the data active = inhibition above about 50%
Starred values were filed as active, the others as inactive; . = not tested or not shown.

SMILES | TCR-CD3 inh | HTRA1 inh | ATG4B inh | SIAE primary | PRMT1 FP inh | mABHD4 FP | PLA2 ctr | others
O=C(CSc1nnc(CCc2ccccc2)n1-c1ccc(Cl)cc1)c1ccccc1 | 1 | -56 | 58* | 0 | -2 | 0 | 61*
Cc1ccc(CS(=O)Cc2ccc(C(=O)NCc3ccccc3Cl)o2)cc1 (centres undefined) | 0 | 4 | 42* | -4 | 7 | -18 | 38
CCOC(=O)C1CCN(C(=O)c2cc3cc4ccc(OC)cc4nc3o2)CC1 | 3 | -8 | -10 | -1 | 2 | -2 | .
Cc1ccccc1CSc1ccc(-c2ccc3c(c2)OCO3)nn1 | -1 | -23 | 45* | 7 | 2 | -20 | 27
Cc1ccc(N2C(=O)CN(Cc3sccc3C)C2=S)cc1C | 5 | -9 | 95* | -4 | 0 | -7 | 94*
O=C(Nc1c(F)cccc1F)c1ccc2c(c1)CCN2S(=O)(=O)c1ccccc1 | 1 | -15 | 69* | -48 | -1 | -32 | 69*
COC(=O)[C@]12C[C@H](CC(=O)N3CCC(c4ccccc4)CC3)C(=O)N(Cc3ccccc3)C1=C[C@H](COCc1ccccc1)O[C@@H]2C | . | . | . | 2 | -6 | -5 | .
Cc1cccc(Cn2cc(COC(=O)N3CCOCC3)nn2)c1 | . | . | . | 6 | -2 | 2 | .
O=C(CCN1C(=O)/C(=C/c2ccccc2Cl)SC1=S)Nc1ccccc1C(=O)O | 1 | -7 | 58* | -7 | 8 | -12 | 51*
COc1ccc(-c2csc(NC(=O)c3ccccc3NS(=O)(=O)c3ccc(F)c(F)c3)n2)cc1 | 2 | -48 | 69* | -25 | 2 | -46 | 80*
O=C1CCC[C@H]2Cc3nc4cc5c(cc4cc3C[C@]23CCCN13)OCO5 | . | . | . | 0 | 2 | -4 | .
O=C(N/N=C/c1ccc(-c2ccc(Cl)c(C(=O)O)c2)o1)c1cc2c(ccc3ccccc32)o1 | 13 | -8 | 42* | -57 | 1 | 6 | 63*
N/C(=N/O)c1ccccc1N1CCC(Cc2ccccc2)CC1 | -14 | 3 | 40* | 7 | -1 | -4 | 58*
Nc1nnc(-c2ccco2)s1 | 3 | 4 | 9 | 6 | 10 | 7 | .
COc1cc(OC)cc(-c2nnc(SCc3c(F)cccc3Cl)o2)c1 | -3 | -47 | 59* | -12 | -4 | -18 | 58*
O=C(c1cc(Cl)ccc1F)N1CCCC(c2nc(-c3cccs3)no2)C1 (centres undefined) | . | . | . | 0 | 4 | -2 | .
CCCN(CCC)Cc1c(C(=O)N/N=C/c2ccoc2)nnn1-c1nonc1N | -7 | -25 | -6 | 2 | -1 | -4 | .
O=c1c2cc3c(cc2[nH]c(=S)n1C1CCN(Cc2ccccc2)CC1)OCO3 | 4 | 4 | 59* | 2 | -2 | -2 | 62*
O=C1c2ccccc2C(=O)N1c1ncc(Cc2ccc(Cl)cc2)s1 | 3 | -21 | 80* | -13 | -1 | -21 | 64*
Cc1c(/C=N/NC(=O)c2ccc(O)cc2)c2ccccn2c1C(=O)c1ccc(F)cc1 | -5 | 8 | 6 | 13 | -1 | 10 | .
COc1ccc(NC(=O)NC2CCN(S(=O)(=O)c3ccc(F)cc3)CC2)cc1OC | . | . | . | 4 | -3 | 2 | .
CSc1nc2cc(Oc3cccc(Cl)c3Cl)c(Cl)cc2[nH]1 | -5 | -31 | 65* | -27 | 6 | -67 | 77*
O=C(NCc1cccc(Cl)c1)c1ccc(CS(=O)Cc2ccccc2Cl)o1 (centres undefined) | -3 | -6 | 69* | -4 | 1 | -3 | 69*
COc1cc(C=O)ccc1OCc1ccccc1Br | 1 | -17 | 53* | -2 | -1 | -10 | 52*
Nc1ncnc2c1ncn2C1OC(C(=O)NC2CC2)C(O)C1O (centres undefined) | 0 | 5 | 1 | -1 | -4 | 4 | .
